In ChEMBL document CHEMBL1131072, “Synthesis, physicochemical properties, and evaluation of N-substituted-2-alkyl-3-hydroxy-4(1H)-pyridinones” (J Med Chem, 1998):

Assays:
[1] = Partition coefficient (logD7.4); type: physicochemical; settings: octanol/water, pH 7.4
Method in brief: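 Shake-flask used a 100:1 or 1:100 phase ratio, 1 h stirring, centrifugation, and aqueous absorbance, repeated at least four times. Fe complexes were made at 10:1 ligand:Fe (10^-3/10^-4 M) and read at 460 nm. Reported as mean ± SD.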

Rattus norvegicus [2] = assay: The amount iron excretion in the bile duct-cannulated rats when iron chelator administered subcutaneously at dose 142 mg/kg; type: functional; settings: route subcutaneous
Method in brief: (§1)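 Non-iron-overloaded male Fischer rats (200–240 g) with bile-duct cannulas in metabolic cages. Control bile/urine was collected for 3 h; chelator was then given subcutaneously or by gavage. Bile was collected in 3-h fractions over 24 h, plus 24-h urine. Iron was measured by bathophenanthroline colorimetry (TCA/HCl, 65 °C 4 h, A535) against iron standards after blank subtraction.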

Rattus norvegicus [3] = assay: The amount iron excretion in the bile duct-cannulated rats when iron chelator administered orally at dose 142 mg/kg; type: functional; settings: route oral; method in brief: as §1
[4] = Compound was determined for their EDTA competition value(log beta3) of affinity constants.; type: ADME
Method in brief: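 Spectrophotometric competition against EDTA on an automated titration system. The iron(III) complex was prepared at 5:1 ligand:Fe molar ratio in 0.1 M MOPS, pH 7.4, then titrated with EDTA. Spectral data were fitted in COMPT1 to give log β3, accurate to ±0.02 log unit.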

[5] = Spectrophotometric values of pKa2 and pKa3
[6] = Compound was tested for equilibrium constants (pKa1) spectrophotometrically.; type: physicochemical; settings: read-out: pKa1
Method in brief: (§2)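 The UV/vis spectrum was recorded alongside each potentiometric titration step: 0.1 M KCl, HCl-acidified, titrated with 0.2 M KOH at 25 ± 0.5 °C under argon. Spectral data were fitted with TITRFIT (modified NONLIN) to give pKa, accurate to ±0.02 pH unit.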

[7] = Compound was tested for equilibrium constants (pKa1) potentiometrically; type: physicochemical; settings: read-out: pKa1
Method in brief: (§3)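 Potentiometric titration in 0.1 M KCl (25 mL), acidified with 0.2 M HCl and titrated with 0.2 M KOH in 0.01-mL increments. Run at 25 ± 0.5 °C under argon, with the electrode zero set by a blank titration (Gran's plot). Data were fitted with TITRFIT; pKa accuracy ±0.02 pH unit.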

[8] = Compound was tested for equilibrium constants (pKa3) of the (carboxyalkyl) pyridinone corresponds to the […] function spectrophotometrically..; type: physicochemical; settings: read-out: pKa3; method in brief: as §2
[9] = Compound was tested for equilibrium constants (pKa3) of the (carboxyalkyl) pyridinone corresponds to the […] function potentiometrically; type: physicochemical; settings: read-out: pKa3; method in brief: as §3
[10] = Compound was determined for their affinity constants(log K3) with Fe(III) complex.; type: ADME
Method in brief: (§4)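 Stepwise constants K1, K2 and K3 came from simultaneous spectrophotometric/potentiometric pH titrations of ligand with iron(III). Parameters were obtained by global optimization over titrations at several ligand and iron(III) concentrations, using the Fe3+/L− stepwise model (FeL2+, FeL2+, FeL3).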

[11] = Potentiometric values of pKa2 and pKa3
[12] = Compound was determined for their affinity constants(log K2) with Fe(III) complex.; type: ADME; method in brief: as §4
[13] = Compound was determined for their affinity constants(log K1) with Fe(III) complex.; type: ADME
Method in brief: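 Stepwise Fe(III) stability constants (K1, K2, K3) came from simultaneous spectrophotometric/potentiometric pH titrations of ligand with iron(III) at several ligand and Fe(III) concentrations. Parameters were fitted by global optimization, and spectra were followed across pH.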

[14] = Compound was tested for equilibrium constants (pKa2) of the (hydroxyalkyl)pyridinone corresponds to the 3-hydroxy function spectrophotometrically..
Rattus norvegicus [15] = assay: The amount iron excretion in the bile duct-cannulated rats when iron chelator administered orally at dose 132 mg/kg; type: functional; settings: route oral; method in brief: as §1
[16] = Compound was tested for equilibrium constants (pKa2) of the (hydroxyalkyl)pyridinone corresponds to the 3-hydroxy function potentiometrically
Rattus norvegicus [17] = assay: The amount iron excretion in the bile duct-cannulated rats when iron chelator administered subcutaneously at dose 132 mg/kg; type: functional; settings: route subcutaneous; method in brief: as §1
Rattus norvegicus [18] = assay: The dose of the iron chelator administered in the bile duct-cannulated rats.; type: functional; method in brief: as §1
Rattus norvegicus [19] = assay: The amount iron excretion in the bile duct-cannulated rats when iron chelator administered subcutaneously.; type: functional; method in brief: as §1
Rattus norvegicus [20] = assay: The amount iron excretion in the bile duct-cannulated rats when iron chelator administered orally.; type: functional; method in brief: as §1

**Q.** Which logD [1] does the source give for `CCOC(Cn1ccc(=O)c(O)c1C)OCC` here?
**A.** 0.21

**Q.** For `CNC(=O)CCn1ccc(=O)c(O)c1C`, which logD [1] is on record?
**A.** -1.15

**Q.** Which logD [1] does the source give for `Cc1c(O)c(=O)ccn1C(CO)CO` here?
**A.** -1.7

**Q.** Which logD [1] does the source give for `CNC(=O)CCCn1ccc(=O)c(O)c1C` here?
**A.** -1.08

**Q.** With `CCc1c(O)c(=O)ccn1CCCO` as the molecule, how does the Iron excretion (Rattus norvegicus [2]) read?
**A.** 634 µg/kg

**Q.** And the Iron excretion (Rattus norvegicus [3])?
**A.** 265 µg/kg

**Q.** And the logD [1]?
**A.** -0.32

**Q.** Which logD [1] does the source give for `COC(Cn1ccc(=O)c(O)c1C)OC` here?
**A.** -0.46

**Q.** For `Cc1c(O)c(=O)ccn1CC(C)(C)O`, which logD [1] is on record?
**A.** -0.77

**Q.** For `C=CCn1ccc(=O)c(O)c1CC`, which logD [1] is on record?
**A.** 0.47

**Q.** Which results are given for `CCc1c(O)c(=O)ccn1CCC(=O)O`?
**A.** Log beta3 [4]: 37; pKa [5]: 9.91; pKa [6]: 3.22; pKa [7]: 3.12; pKa [8]: 9.91; pKa [9]: 9.89; Log K3 [10]: 7.9; pKa [11]: 9.89; Log K2 [12]: 11.4; Log K1 [13]: 16.6; logD [1]: -1.6

**Q.** For `COC(=O)CCn1ccc(=O)c(O)c1C`, which logD [1] is on record?
**A.** -0.77

**Q.** With `CCc1c(O)c(=O)ccn1CCCC(=O)O` as the molecule, how does the pKa [5] read?
**A.** 9.99

**Q.** And the pKa [6]?
**A.** 3.42

**Q.** And the pKa [7]?
**A.** 3.21

**Q.** And the pKa [8]?
**A.** 9.99

**Q.** What about the pKa [9] of the same molecule?
**A.** 9.89

**Q.** What about the pKa [11] of the same molecule?
**A.** 9.89

**Q.** And the logD [1]?
**A.** -1.38

**Q.** For `Cc1nccc(O)c1O`, which logD [1] is on record?
**A.** -0.5

**Q.** What does the source list for `CCc1c(O)c(=O)ccn1CCO`?
**A.** pKa [14]: 9.75; Log beta3 [4]: 36.8; pKa [5]: 9.75; pKa [6]: 3.34; pKa [7]: 3.31; Log K3 [10]: 9.4; pKa [11]: 9.77; Log K2 [12]: 11.6; Iron excretion (Rattus norvegicus [15]): 819 µg/kg; Log K1 [13]: 15.7; pKa [16]: 9.77; Iron excretion (Rattus norvegicus [17]): 698 µg/kg; logD [1]: -0.66

**Q.** With `Cc1c(O)c(=O)ccn1C(C)C` as the molecule, how does the logD [1] read?
**A.** 0.05

**Q.** Which logD [1] does the source give for `CCNC(=O)CCn1ccc(=O)c(O)c1C` here?
**A.** -0.82

**Q.** For `CCOCCCn1ccc(=O)c(O)c1C`, which logD [1] is on record?
**A.** 0.12

**Q.** Which logD [1] does the source give for `COCCn1ccc(=O)c(O)c1C` here?
**A.** -0.41

**Q.** For `Cc1c(O)c(=O)ccn1CCN`, which logD [1] is on record?
**A.** -1.55

**Q.** With `C=CCn1ccc(=O)c(O)c1C` as the molecule, how does the logD [1] read?
**A.** 0.03

**Q.** With `CCOC(=O)CCn1ccc(=O)c(O)c1C` as the molecule, how does the logD [1] read?
**A.** -0.24

**Q.** For `Cc1c(O)c(=O)ccn1CC(O)CO` (stereo not given), which Dose (Rattus norvegicus [18]) is on record?
**A.** 143 mg/kg

**Q.** And the Iron excretion (Rattus norvegicus [19])?
**A.** 142 µg/kg

**Q.** And the Iron excretion (Rattus norvegicus [20])?
**A.** 104 µg/kg

**Q.** With `Cc1c(O)c(=O)ccn1CC(C)C` as the molecule, how does the logD [1] read?
**A.** 0.65

**Q.** For `CCn1ccc(=O)c(O)c1C`, which logD [1] is on record?
**A.** -0.31
